# Experimental data reported in ChEMBL document CHEMBL1138354, “2-(2'-((dimethylamino)methyl)-4'-(fluoroalkoxy)-phenylthio)benzenamine derivatives as serotonin transporter imaging agents” (J Med Chem, 2007).
# Key:
# Brain [1] = assay: Biodistribution in iv dosed rat brain after 60 mins; type: ADME, organism-based; settings: in vivo, 1 h
# Procedure, shortened: (§1)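 [18F]-labeled tracer was given to rats under isoflurane anesthesia: 0.2 ml sterile water with 1 mg/mL BSA and 10–100 μCi, into the femoral vein. Three rats per group. Animals were killed by cervical dislocation under anesthesia at the stated time. Organs were removed, weighed and counted. Uptake was calculated as percent dose against a 1% aliquot of the injected dose counted alongside.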
# Blood [2] = assay: Biodistribution in iv dosed rat blood after 60 mins; type: ADME, organism-based; settings: in vivo, 1 h; procedure, shortened: as §1
# Muscle tissue [3] = assay: Biodistribution in iv dosed rat muscle after 60 mins; type: ADME, organism-based; settings: in vivo, 1 h; procedure, shortened: as §1
# Striatum [4] = assay: Biodistribution in iv dosed rat striatum assessed as radioactivity after 30 mins; type: ADME, organism-based; settings: in vivo, 0.5 h
# Cortex = assay: Biodistribution in iv dosed rat cortex assessed as radioactivity after 240 mins; type: ADME, organism-based; settings: in vivo, 4 h
# Procedure, shortened: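 Rats received the [18F] tracer under isoflurane anesthesia: 0.2 ml sterile water with 1 mg/mL BSA and 10–100 μCi, into the femoral vein. Three rats per group. After cervical dislocation under anesthesia, the cortex was dissected, weighed and gamma-counted. Percent dose/g was calculated against a 100-fold diluted aliquot of the injected dose.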
# Kidney [5] = assay: Biodistribution in iv dosed rat kidney after 2 mins; type: ADME, organism-based; settings: in vivo; procedure, shortened: as §1
# Nucleic Acid [6] = assay: Ratio of drug level in hypothalamus to cerebellum in rat after 120 mins; type: ADME, tissue-based; settings: in vivo, 2 h
# Procedure, shortened: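 Rats, 3 per group, given ¹⁸F tracer (10–100 μCi, 0.2 ml sterile water with 1 mg/mL BSA) into the femoral vein under isoflurane. Brain regions, including hypothalamus, striatum and cerebellum, dissected, weighed and counted. % dose/g calculated against a 1% diluted aliquot of the dose. Region/cerebellum ratio is region %dose/g divided by cerebellum %dose/g. SD of the ratio propagated from both means and SDs.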
# Lung [7] = assay: Biodistribution in iv dosed rat lungs after 30 mins; type: ADME, organism-based; settings: in vivo, 0.5 h; procedure, shortened: as §1
# Kidney [8] = assay: Biodistribution in iv dosed rat kidney after 240 mins; type: ADME, organism-based; settings: in vivo, 4 h; procedure, shortened: as §1
# Muscle tissue [9] = assay: Biodistribution in iv dosed rat muscle after 2 mins; type: ADME, organism-based; settings: in vivo; procedure, shortened: as §1
# Zone of skin [10] = assay: Biodistribution in iv dosed rat skin after 240 mins; type: ADME, organism-based; settings: in vivo, 4 h
# Nucleic Acid [11] = assay: Ratio of drug level in cortex to cerebellum in rat assessed as radioactivity after 60 mins; type: ADME, tissue-based; settings: in vivo, 1 h
# Bone [12] = assay: Biodistribution in iv dosed rat bone after 240 mins; type: ADME, organism-based, Bone element; settings: in vivo, 4 h; procedure, shortened: as §1
# Brain [13] = assay: Biodistribution in iv dosed rat brain after 2 mins; type: ADME, organism-based; settings: in vivo; procedure, shortened: as §1
# Bone [14] = assay: Biodistribution in iv dosed rat bone after 30 mins; type: ADME, organism-based, Bone element; settings: in vivo, 0.5 h; procedure, shortened: as §1
# Striatum [15] = assay: Biodistribution in iv dosed rat striatum assessed as radioactivity after 60 mins; type: ADME, organism-based; settings: in vivo, 1 h
# Kidney [16] = assay: Biodistribution in iv dosed rat kidney after 120 mins; type: ADME, organism-based; settings: in vivo, 2 h; procedure, shortened: as §1
# Nucleic Acid [17] = assay: Ratio of drug level in striatum to cerebellum in rat assessed as radioactivity after 30 mins; type: ADME, tissue-based; settings: in vivo, 0.5 h
# Procedure, shortened: (§2)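 Groups of three normal rats under isoflurane received the [18F] tracer (10–100 μCi in 0.2 ml sterile water containing 1 mg/mL BSA) into the femoral vein. They were killed by cervical dislocation under anesthesia at the stated time. Cortex, striatum, hippocampus, hypothalamus and cerebellum were dissected, weighed and gamma-counted. %dose/g was set against a 100-fold diluted dose aliquot, and each region was divided by cerebellum.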
# Nucleic Acid [18] = assay: Ratio of drug level in hypothalamus to cerebellum in rat after 2 mins; type: ADME, tissue-based; settings: in vivo
# Nucleic Acid [19] = assay: Ratio of drug level in cortex to cerebellum in rat assessed as radioactivity after 2 mins; type: ADME, tissue-based; settings: in vivo
# Nucleic Acid [20] = assay: Ratio of drug level in cortex to cerebellum in rat assessed as radioactivity after 30 mins; type: ADME, tissue-based; settings: in vivo, 0.5 h; procedure, shortened: as §2
# Liver [21] = assay: Biodistribution in iv dosed rat liver after 120 mins; type: ADME, organism-based; settings: in vivo, 2 h; procedure, shortened: as §1
# Nucleic Acid [22] = assay: Ratio of drug level in striatum to cerebellum in rat assessed as radioactivity after 2 mins; type: ADME, tissue-based; settings: in vivo
# Heart [23] = assay: Biodistribution in iv dosed rat heart after 2 mins; type: ADME, organism-based; settings: in vivo; procedure, shortened: as §1
# Nucleic Acid [24] = assay: Ratio of drug level in hippocampus to cerebellum in rat assessed as radioactivity after 240 mins; type: ADME, tissue-based; settings: in vivo, 4 h
# Zone of skin [25] = assay: Biodistribution in iv dosed rat skin after 2 mins; type: ADME, organism-based; settings: in vivo
# Liver [26] = assay: Biodistribution in iv dosed rat liver after 60 mins; type: ADME, organism-based; settings: in vivo, 1 h; procedure, shortened: as §1
# Nucleic Acid [27] = assay: Ratio of drug level in hypothalamus to cerebellum in rat assessed as radioactivity after 240 mins; type: ADME, tissue-based; settings: in vivo, 4 h
# Kidney [28] = assay: Biodistribution in iv dosed rat kidney after 60 mins; type: ADME, organism-based; settings: in vivo, 1 h; procedure, shortened: as §1
# Spleen [29] = assay: Biodistribution in iv dosed rat spleen after 60 mins; type: ADME, organism-based; settings: in vivo, 1 h
# Nucleic Acid [30] = assay: Ratio of drug level in hippocampus to cerebellum in rat assessed as radioactivity after 120 mins; type: ADME, tissue-based; settings: in vivo, 2 h; procedure, shortened: as §2
# Striatum [31] = assay: Biodistribution in iv dosed rat striatum assessed as radioactivity after 2 mins; type: ADME, organism-based; settings: in vivo
# Spleen [32] = assay: Biodistribution in iv dosed rat spleen after 30 mins; type: ADME, organism-based; settings: in vivo, 0.5 h
# Procedure, shortened: (§3)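 Rats, 3 per group, under isoflurane. ¹⁸F tracer (10–100 μCi) in 0.2 ml sterile water with 1 mg/mL BSA injected into the femoral vein. Killed by cervical dislocation under anesthesia at the stated time. Organs removed, weighed and counted. % dose/organ calculated against counts of a 1% diluted aliquot of the injected dose.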
# Heart [33] = assay: Biodistribution in iv dosed rat heart after 120 mins; type: ADME, organism-based; settings: in vivo, 2 h; procedure, shortened: as §1
# [34] = Partition coefficient, log P at pH 7.4; type: physicochemical; settings: octanol/water
# Zone of skin [35] = assay: Biodistribution in iv dosed rat skin after 120 mins; type: ADME, organism-based; settings: in vivo, 2 h; procedure, shortened: as §3
# Brain [36] = assay: Biodistribution in iv dosed rat brain after 30 mins; type: ADME, organism-based; settings: in vivo, 0.5 h; procedure, shortened: as §1
# Liver [37] = assay: Biodistribution in iv dosed rat liver after 30 mins; type: ADME, organism-based; settings: in vivo, 0.5 h; procedure, shortened: as §1
# Blood [38] = assay: Biodistribution in iv dosed rat blood after 120 mins; type: ADME, organism-based; settings: in vivo, 2 h; procedure, shortened: as §1
# Heart [39] = assay: Biodistribution in iv dosed rat heart after 60 mins; type: ADME, organism-based; settings: in vivo, 1 h; procedure, shortened: as §1
# Nucleic Acid [40] = assay: Ratio of drug level in cortex to cerebellum in rat assessed as radioactivity after 120 mins; type: ADME, tissue-based; settings: in vivo, 2 h; procedure, shortened: as §2
# Nucleic Acid [41] = assay: Ratio of drug level in hippocampus to cerebellum in rat assessed as radioactivity after 60 mins; type: ADME, tissue-based; settings: in vivo, 1 h
# Liver [42] = assay: Biodistribution in iv dosed rat liver after 240 mins; type: ADME, organism-based; settings: in vivo, 4 h; procedure, shortened: as §1
# Nucleic Acid [43] = assay: Ratio of drug level in striatum to cerebellum in rat assessed as radioactivity after 240 mins; type: ADME, tissue-based; settings: in vivo, 4 h
# Brain [44] = assay: Biodistribution in iv dosed rat brain after 120 mins; type: ADME, organism-based; settings: in vivo, 2 h; procedure, shortened: as §1
# Kidney [45] = assay: Biodistribution in iv dosed rat kidney after 30 mins; type: ADME, organism-based; settings: in vivo, 0.5 h; procedure, shortened: as §1
# Nucleic Acid [46] = assay: Ratio of drug level in hippocampus to cerebellum in rat assessed as radioactivity after 30 mins; type: ADME, tissue-based; settings: in vivo, 0.5 h; procedure, shortened: as §2
# Brain [47] = assay: Biodistribution in iv dosed rat brain after 240 mins; type: ADME, organism-based; settings: in vivo, 4 h; procedure, shortened: as §1
# Heart [48] = assay: Biodistribution in iv dosed rat heart after 240 mins; type: ADME, organism-based; settings: in vivo, 4 h; procedure, shortened: as §1
# Muscle tissue [49] = assay: Biodistribution in iv dosed rat muscle after 240 mins; type: ADME, organism-based; settings: in vivo, 4 h; procedure, shortened: as §1
# Lung [50] = assay: Biodistribution in iv dosed rat lungs after 120 mins; type: ADME, organism-based; settings: in vivo, 2 h; procedure, shortened: as §1
# Bone [51] = assay: Biodistribution in iv dosed rat bone after 60 mins; type: ADME, organism-based, Bone element; settings: in vivo, 1 h; procedure, shortened: as §1
# Blood [52] = assay: Biodistribution in iv dosed rat blood after 240 mins; type: ADME, organism-based; settings: in vivo, 4 h; procedure, shortened: as §1
# Nucleic Acid [53] = assay: Ratio of drug level in cortex to cerebellum in rat assessed as radioactivity after 240 mins; type: ADME, tissue-based; settings: in vivo, 4 h
# Lung [54] = assay: Biodistribution in iv dosed rat lungs after 60 mins; type: ADME, organism-based; settings: in vivo, 1 h; procedure, shortened: as §1
# Bone [55] = assay: Biodistribution in iv dosed rat bone after 2 mins; type: ADME, organism-based, Bone element; settings: in vivo; procedure, shortened: as §1
# Nucleic Acid [56] = assay: Ratio of drug level in striatum to cerebellum in rat assessed as radioactivity after 120 mins; type: ADME, tissue-based; settings: in vivo, 2 h; procedure, shortened: as §2
# Lung [57] = assay: Biodistribution in iv dosed rat lungs after 240 mins; type: ADME, organism-based; settings: in vivo, 4 h; procedure, shortened: as §1
# Lung [58] = assay: Biodistribution in iv dosed rat lungs after 2 mins; type: ADME, organism-based; settings: in vivo; procedure, shortened: as §1
smiles,measurement,setting,value
CN(C)Cc1cc(OCC[18F])ccc1Sc1ccc(Br)cc1N,Drug uptake,Brain [1],1.92 %ID
same,Drug uptake,Blood [2],7.05 %ID
same,Drug uptake,Muscle tissue [3],15.5 %ID
same,Drug uptake,Striatum [4],1.09 % ID/g
same,Drug uptake,Cortex,0.82 % ID/g
same,Drug uptake,Kidney [5],5.33 %ID
same,Ratio,Nucleic Acid [6],3.7
same,Drug uptake,Lung [7],4.63 %ID
same,Drug uptake,Kidney [8],1.53 %ID
same,Drug uptake,Muscle tissue [9],18.2 %ID
same,Drug uptake,Zone of skin [10],6.79 %ID
same,Ratio,Nucleic Acid [11],2.41
same,Drug uptake,Bone [12],12.5 %ID
same,Drug uptake,Brain [13],2.05 %ID
same,Drug uptake,Bone [14],8.17 %ID
same,Drug uptake,Striatum [15],1.27 % ID/g
same,Drug uptake,Kidney [16],2 %ID
same,Ratio,Nucleic Acid [17],1.86
same,Ratio,Nucleic Acid [18],0.95
same,Ratio,Nucleic Acid [19],1.45
same,Ratio,Nucleic Acid [20],1.95
same,Drug uptake,Liver [21],2.85 %ID
same,Ratio,Nucleic Acid [22],0.96
same,Drug uptake,Heart [23],1.38 %ID
same,Ratio,Nucleic Acid [24],2.99
same,Drug uptake,Zone of skin [25],5.3 %ID
same,Drug uptake,Liver [26],3.45 %ID
same,Ratio,Nucleic Acid [27],4.26
same,Drug uptake,Kidney [28],2.44 %ID
same,Drug uptake,Spleen [29],0.68 %ID
same,Ratio,Nucleic Acid [30],2.23
same,Drug uptake,Striatum [31],1.02 % ID/g
same,Drug uptake,Spleen [32],0.7 %ID
same,Drug uptake,Heart [33],0.19 %ID
same,logD,[34],2.52
same,Drug uptake,Zone of skin [35],7.07 %ID
same,Drug uptake,Brain [36],1.88 %ID
same,Drug uptake,Liver [37],4.58 %ID
same,Drug uptake,Blood [38],6.19 %ID
same,Drug uptake,Heart [39],0.21 %ID
same,Ratio,Nucleic Acid [40],2.9
same,Ratio,Nucleic Acid [41],2.21
same,Drug uptake,Liver [42],2.13 %ID
same,Ratio,Nucleic Acid [43],3.84
same,Drug uptake,Brain [44],2.16 %ID
same,Drug uptake,Kidney [45],2.85 %ID
same,Ratio,Nucleic Acid [46],1.63
same,Drug uptake,Brain [47],1.57 %ID
same,Drug uptake,Heart [48],0.12 %ID
same,Drug uptake,Muscle tissue [49],8.37 %ID
same,Drug uptake,Lung [50],2.98 %ID
same,Drug uptake,Bone [51],8.53 %ID
same,Drug uptake,Blood [52],5.21 %ID
same,Ratio,Nucleic Acid [53],3.21
same,Drug uptake,Lung [54],3.44 %ID
same,Drug uptake,Bone [55],9.88 %ID
same,Ratio,Nucleic Acid [56],2.84
same,Drug uptake,Lung [57],2.1 %ID
same,Drug uptake,Lung [58],10.3 %ID
